Results gathered from unrelated publications.
Compare with care: the assays were run in different laboratories.
Target: Voltage-gated inwardly rectifying potassium channel KCNH2 (KCNH2, Homo sapiens, UniProt Q12809)

`CCCN1CCCC[C@H]1C(=O)Nc1c(C)cccc1C` gave an inhibition of 82.3% (ion current, inhibitor, patch clamp; 100 µM).
`COC1=CC(c2ccc[nH]2)=N/C1=C\c1[nH]c(Cc2ccc(OC(F)(F)F)cc2)cc1Cc1ccc(OC(F)(F)F)cc1` gave an inhibition of 26.6% (ion current, inhibitor, patch clamp; 50 µM).
With `COc1cc(N)c(Cl)cc1C(=O)NC1CCN(CCCOc2ccc(F)cc2)CC1OC` (stereo not drawn) the inhibition was 3.11% (ion current, inhibitor, patch clamp; HEK293; 100 pM, pH 7.4).
For `NC/C(=C\F)COc1cccc(Cn2c(=S)[nH]c(=O)c3[nH]cnc32)c1`, the inhibition was 3.8% (ion current, inhibitor; 10 µM).
`CC(=O)N1CCC(C(=O)N2CCN3C(=O)c4cc(-c5ccccc5)ccc4NC(=O)C3C2)CC1` (stereo not drawn) gave an inhibition of 4% (ion current, inhibitor, patch clamp; HEK293; 10 µM).
`CN1C[C@H](COc2nccc3c(NCc4ccco4)cc(Cl)nc23)OC1=O` gave an inhibition of 37.1% (ion current, inhibitor; HEK293; 30 µM).
With `CC(C)(C)c1sc2ncnc(Oc3c(F)cccc3OC(F)(F)F)c2c1-c1ccc(Cl)cc1` the inhibition was over 50% (ligand displacement, radioligand; 10 µM).
The inhibition of `CCOC(=O)C1=C(CN2CCC[C@@H]2C(=O)Nc2ccc(B(O)O)cc2)NC(c2nccs2)=N[C@H]1c1ccc(F)cc1Br` is reported as 14.6% (ion current, inhibitor, patch clamp; HEK293; 1 µM, pH 7.4).
`Cn1cc2c(C(=O)O)ccc(NS(=O)(=O)c3ccc(OCC4CCC4)c(Cl)c3)c2n1` gave an IC50 of over 10 µM (ion current).
